For test [1], the target named is Delta-type opioid receptor (Rattus norvegicus, UniProt P33533). The test is described as follows: Binding affinity for delta opioid receptor by displacing [3H]DADL was determined. In a few lines: (§1)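 Radioligand displacement binding at opioid receptors, with Ki values derived. Each receptor used its own radioligand: mu was [3H]DAMGO, delta was [3H]DADL and kappa was [3H]U69593.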

The target of test [2] is Mu-type opioid receptor (Rattus norvegicus, UniProt P33535). Kind of test: Binding affinity for mu opioid receptor by displacing [3H]-DAMGO was determined. The essentials:
as §1

Test [3] in a line: Binding affinity for gamma-S binding assay.
Test [4] is described as follows: Binding affinity for gamma-S binding assay; Inactive.
The target of test [5] is Kappa-type opioid receptor (Cavia porcellus, UniProt P41144). The test is described as follows: Binding affinity for kappa opioid receptor by displacing [3H]U-69593 was determined. The essentials: as §1

Where only a bound is given, the exact number is not on record here.

One may read the Ki as the dissociation constant of the complex between target and ligand, obtained from inhibition or displacement.

Sequence of Delta-type opioid receptor (P33533 whole entry): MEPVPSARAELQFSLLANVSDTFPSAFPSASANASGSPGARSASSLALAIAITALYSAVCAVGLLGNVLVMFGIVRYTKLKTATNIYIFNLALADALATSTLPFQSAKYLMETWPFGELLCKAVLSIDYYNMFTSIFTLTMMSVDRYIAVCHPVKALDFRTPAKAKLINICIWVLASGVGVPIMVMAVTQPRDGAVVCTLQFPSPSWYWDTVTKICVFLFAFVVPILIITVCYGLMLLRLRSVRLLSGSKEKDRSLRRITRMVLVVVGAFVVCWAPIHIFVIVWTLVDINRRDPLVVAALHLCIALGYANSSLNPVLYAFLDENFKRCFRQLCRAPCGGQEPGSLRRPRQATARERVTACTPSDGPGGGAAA
Sequence of Mu-type opioid receptor (P33535 whole entry): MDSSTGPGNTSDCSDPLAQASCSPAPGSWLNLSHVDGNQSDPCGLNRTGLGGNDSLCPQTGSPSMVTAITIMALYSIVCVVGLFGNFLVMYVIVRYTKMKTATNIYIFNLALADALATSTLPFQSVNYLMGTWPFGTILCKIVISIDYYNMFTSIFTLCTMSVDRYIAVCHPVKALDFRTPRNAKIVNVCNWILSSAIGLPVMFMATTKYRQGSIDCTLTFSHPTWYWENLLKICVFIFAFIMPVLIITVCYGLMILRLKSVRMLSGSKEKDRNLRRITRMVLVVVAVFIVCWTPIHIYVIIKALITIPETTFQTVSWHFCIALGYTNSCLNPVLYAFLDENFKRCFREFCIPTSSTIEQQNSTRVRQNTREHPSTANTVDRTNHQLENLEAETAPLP
Sequence of Kappa-type opioid receptor (P41144 whole entry): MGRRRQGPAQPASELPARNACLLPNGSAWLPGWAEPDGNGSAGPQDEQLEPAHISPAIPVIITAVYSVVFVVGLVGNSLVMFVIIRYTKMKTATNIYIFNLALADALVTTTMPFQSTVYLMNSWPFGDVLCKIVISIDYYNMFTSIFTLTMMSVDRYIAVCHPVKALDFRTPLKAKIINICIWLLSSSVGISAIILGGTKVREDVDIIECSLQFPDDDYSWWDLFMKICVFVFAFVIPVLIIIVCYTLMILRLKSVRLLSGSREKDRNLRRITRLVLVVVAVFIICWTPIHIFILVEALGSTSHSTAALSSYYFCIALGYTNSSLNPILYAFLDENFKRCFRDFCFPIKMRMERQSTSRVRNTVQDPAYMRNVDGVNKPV

As to `CCCC[C@H]1c2c([nH]c3ccccc23)[C@@H]2Oc3c(O)ccc4c3C23CCN(C)C(C4)C13` (some centres not stated) [Indole Derivative], the Ki in test [1] came out at 22 nM; in test [2], 1100 nM; in test [3] it was 46 nM.
For `COc1ccc2c3c1O[C@H]1c4[nH]c5ccccc5c4CC4C(C2)N(C)CCC341` (some centres not stated) [Indole Derivative] the same measures were 95 nM, > 5000 nM and 290 nM.
On to `CCCC[C@H]1c2c([nH]c3ccccc23)[C@@H]2Oc3c(OC)ccc4c3C23CCN(C)C(C4)C13` (some centres not stated) [Indole Derivative], for which the values for the inhibition constant (Ki) in test [1], in test [2] and in test [4] were 370 nM, > 4300 nM and > 750 nM, respectively.
On to `C[C@H]1c2c([nH]c3ccccc23)[C@@H]2Oc3c(O)ccc4c3C23CCN(CC2CC2)C(C4)C13` (some centres not stated), for which the Ki is 2.3 nM in test [1], 66 nM in test [2] and 36 nM in test [5].
Turning to `COc1ccc2c3c1O[C@H]1c4[nH]c5ccccc5c4[C@H](C)C4C(C2)N(C)CCC341` (some centres not stated) [Indole Derivative], the Ki in test [1] is 27 nM; in test [2], > 4800 nM; in test [3], 330 nM.
As to `C[C@H]1c2c([nH]c3ccccc23)[C@@H]2Oc3c(O)ccc4c3C23CCN(C)C(C4)C13` (some centres not stated) [Indole Derivative], the Ki in test [1] amounted to 0.7 nM; in test [2], 240 nM; in test [3], 49 nM.
With `C/C=C/C(=O)N1CCC23c4c5ccc(O)c4O[C@H]2c2[nH]c4ccccc4c2[C@H](C)C3C1C5` (some centres not stated), the Ki turned out to be 2.3 nM in test [1] and 120 nM in test [5].
As for `CN1CC[C@]23c4c5ccc(O)c4O[C@H]2c2[nH]c4ccccc4c2C[C@H]3[C@H]1C5`, the Ki in test [1] is 2.4 nM; in test [3], 15 nM.

Source of the values: BindingDB's records for doi:10.1016/s0960-894x(01)00689-8 (Niddk, 2001).
